Data from ChEMBL document CHEMBL4196041 (Eur J Med Chem, 2018).
Each block holds one compound with its values, some of them ahead of it.

How the values were obtained:
[1] = Drug level in Wistar rat liver S9 fraction treated with N-(benzo[d]thiazol-6-yl)-3-(cyclopropylmethoxy)-4-(difluoromethoxy)benzamide at 20 uM in presence of NADPH by UPLC-MS/MS analysis; type: ADME, subcellular; conditions: s9, 20 µM
[2] = molecular target: T1, 3',5'-cyclic-AMP phosphodiesterase 4B (Homo sapiens, UniProt Q07343); assay: Inhibition of human PDE4B by ELISA
[3] = molecular target: 3',5'-cyclic-AMP phosphodiesterase 4D (Homo sapiens, UniProt Q08499); assay: Inhibition of human PDE4D by ELISA
Homo sapiens = organism: Homo sapiens; assay: Selectivity ratio of IC50 for human PDE4D to IC50 for human PDE4B
[4] = molecular target: T1, 3',5'-cyclic-AMP phosphodiesterase 4B; assay: Inhibition of PDE4B (unknown origin) assessed as increase in cAMP level by measuring cAMP level after 3 hrs by cell based ELISA
[5] = molecular target: T1, 3',5'-cyclic-AMP phosphodiesterase 4B; assay: Inhibition of PDE4B (unknown origin) assessed as reduction in TNFalpha level after 1.5 hrs by cell based ELISA; conditions: concentration not given here
[6] = molecular target: T1, 3',5'-cyclic-AMP phosphodiesterase 4B; assay: Inhibition of PDE4B (unknown origin) assessed as increase in cAMP level after 3 hrs by cell based ELISA relative to roflumilast
[7] = Half life in Wistar rat liver S9 fraction at 20 uM in presence of NADPH by HPLC-UV analysis; type: ADME, subcellular
Procedure, shortened: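 Phase I stability in liver S9 (9,000× g) from male Wistar rats, prepared at 0–4°C. […] Stopped with cold acetonitrile plus chlorzoxazone internal standard. Centrifuged, then intact compound quantified by HPLC-UV; t1/2 and CLint derived from this.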

[8] = Intrinsic clearance in Wistar rat liver S9 fraction at 20 uM in presence of NADPH by UPLC-MS/MS analysis; type: ADME, subcellular
[9] = Protein binding in human plasma after 5 hrs by equilibrium dialysis method; type: ADME, cell-free; conditions: read-out: PPB (converted)
Procedure, shortened: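 Equilibrium dialysis across a cellulose membrane (MWCO 12-14 kDa) against isotonic PBS pH 7.4, with human plasma, 37°C for 5 hr. Compound in the plasma and buffer compartments measured by validated RP-HPLC-UV. %Bound = [1 − (buffer conc/plasma conc)] × 100.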

[10] = Half life in Sprague-Dawley rat at 1 mg/kg, sc administered as single dose by UPLC-MS/MS analysis; type: ADME, organism-based; conditions: in vivo
[11] = Tmax in Sprague-Dawley rat at 1 mg/kg, sc administered as single dose by UPLC-MS/MS analysis; type: ADME, organism-based; conditions: in vivo
[12] = Cmax in Sprague-Dawley rat at 1 mg/kg, sc administered as single dose by UPLC-MS/MS analysis; type: ADME, organism-based; set-up: dose 1 mg/kg, route subcutaneous; conditions: in vivo
[13] = AUC (0 to t) in Sprague-Dawley rat at 1 mg/kg, sc administered as single dose by UPLC-MS/MS analysis; type: ADME, organism-based; conditions: in vivo
[14] = AUC (0 to infinity) in Sprague-Dawley rat at 1 mg/kg, sc administered as single dose by UPLC-MS/MS analysis; type: ADME, organism-based; set-up: dose 1 mg/kg, route subcutaneous, time infinity; conditions: in vivo
[15] = Metabolic stability in Wistar rat liver S9 fraction assessed as parent compound remaining at 20 uM in presence of NADPH by UPLC-MS/MS analysis; type: ADME, subcellular; conditions: read-out: Stability
[16] = Drug metabolism in Wistar rat liver S9 fraction assessed as aromatic hydroxylation of benzathiazole moiety at 20 uM in presence of NADPH by UPLC-MS/MS analysis; type: ADME, subcellular; conditions: s9, 20 µM
[17] = Drug metabolism in Wistar rat liver S9 fraction assessed as 3-(cyclopropylmethoxy)-4-(difluoromethoxy)-N-(2-hydroxybenzo[d]thiazol-6-yl)benzamide formation at 20 uM in presence of NADPH by UPLC-MS/MS analysis; type: ADME, subcellular; conditions: s9, 20 µM
[18] = Drug metabolism in Wistar rat liver S9 fraction assessed as N-(4-amino-3-mercaptophenyl)-3-(cyclopropylmethoxy)-4-(difluoromethoxy)benzamide formation at 20 uM in presence of NADPH by UPLC-MS/MS analysis; type: ADME, subcellular; conditions: s9, 20 µM

T1 sequence (Q07343 whole entry): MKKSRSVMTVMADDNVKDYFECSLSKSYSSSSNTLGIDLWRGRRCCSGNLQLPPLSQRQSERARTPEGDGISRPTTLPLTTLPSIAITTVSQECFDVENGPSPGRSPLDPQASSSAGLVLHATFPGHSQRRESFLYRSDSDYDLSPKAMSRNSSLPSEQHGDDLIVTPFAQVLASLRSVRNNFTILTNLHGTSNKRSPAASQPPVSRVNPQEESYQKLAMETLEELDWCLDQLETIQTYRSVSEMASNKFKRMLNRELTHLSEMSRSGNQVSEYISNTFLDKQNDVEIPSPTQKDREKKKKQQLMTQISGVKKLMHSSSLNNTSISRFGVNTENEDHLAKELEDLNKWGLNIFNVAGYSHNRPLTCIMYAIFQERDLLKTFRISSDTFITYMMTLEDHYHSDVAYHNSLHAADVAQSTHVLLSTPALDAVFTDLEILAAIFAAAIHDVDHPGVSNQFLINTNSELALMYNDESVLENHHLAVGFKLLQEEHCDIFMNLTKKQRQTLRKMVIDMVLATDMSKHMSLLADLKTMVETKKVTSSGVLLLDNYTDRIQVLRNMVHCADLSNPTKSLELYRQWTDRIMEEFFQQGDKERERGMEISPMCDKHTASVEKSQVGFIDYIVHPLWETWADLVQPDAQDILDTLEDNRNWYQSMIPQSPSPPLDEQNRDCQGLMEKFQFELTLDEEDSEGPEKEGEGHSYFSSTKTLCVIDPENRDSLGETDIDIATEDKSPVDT
Chain of 3',5'-cyclic-AMP phosphodiesterase 4D (Q08499 whole entry): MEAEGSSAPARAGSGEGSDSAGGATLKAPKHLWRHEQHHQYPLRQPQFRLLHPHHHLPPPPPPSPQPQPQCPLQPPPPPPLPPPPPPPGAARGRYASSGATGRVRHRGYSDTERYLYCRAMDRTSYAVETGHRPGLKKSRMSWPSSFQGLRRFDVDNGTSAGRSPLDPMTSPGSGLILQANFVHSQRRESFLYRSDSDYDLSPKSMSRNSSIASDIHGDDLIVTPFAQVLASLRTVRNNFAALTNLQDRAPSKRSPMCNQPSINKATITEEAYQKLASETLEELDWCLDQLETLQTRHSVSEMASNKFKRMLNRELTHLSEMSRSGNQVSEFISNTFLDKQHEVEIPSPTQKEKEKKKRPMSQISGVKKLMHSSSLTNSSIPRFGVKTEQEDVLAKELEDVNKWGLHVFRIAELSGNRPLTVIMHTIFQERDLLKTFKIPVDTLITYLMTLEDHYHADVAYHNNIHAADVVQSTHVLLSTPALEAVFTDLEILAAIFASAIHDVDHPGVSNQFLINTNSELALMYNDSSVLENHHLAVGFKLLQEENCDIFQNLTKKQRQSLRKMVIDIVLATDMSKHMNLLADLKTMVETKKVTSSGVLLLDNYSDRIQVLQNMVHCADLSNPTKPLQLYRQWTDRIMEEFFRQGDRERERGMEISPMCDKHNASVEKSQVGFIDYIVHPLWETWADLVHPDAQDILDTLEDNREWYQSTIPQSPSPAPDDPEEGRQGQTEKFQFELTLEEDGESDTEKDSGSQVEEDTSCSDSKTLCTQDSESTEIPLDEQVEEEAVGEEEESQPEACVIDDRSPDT

Compound: O=C(Nc1ccc2nc(O)sc2c1)c1ccc(OC(F)F)c(OCC2CC2)c1
- Drug metabolism [1]: Metabolite_Detected

Compound: CCOc1ccc2nc(NC(=O)c3ccc(OC(F)F)c(OCC4CC4)c3)sc2c1
- IC50 [2]: 2.92 nM

Compound: O=C(Nc1c(Cl)cncc1Cl)c1ccc(OC(F)F)c(OCC2CC2)c1 [ROFLUMILAST]
- Activity [4]: 1.9 pmol/mL
- inhibition [5]: 70.3%
- half-life at 20 µM [7]: 0.205 h
- CLint at 20 µM [8]: 114 mL/min/kg
- fraction unbound at 5 h [9]: 0.0151
- half-life [10]: 6.94 h
- Tmax [11]: 1 h
- Cmax [12]: 109 µg/mL
- AUC(0-t) [13]: 449 µg·h/mL
- AUC(0-inf) [14]: 500 µg·h/mL

Compound: COc1ccc2nc(NC(=O)c3ccc(OC(F)F)c(OCC4CC4)c3)sc2c1
- IC50 [2]: 2.28 to 2.29 nM

Compound: O=C(Nc1nc2ccc(F)cc2s1)c1ccc(OC(F)F)c(OCC2CC2)c1
- IC50 [2]: 1.87 nM

Compound: Nc1ccc(NC(=O)c2ccc(OC(F)F)c(OCC3CC3)c2)cc1S
- Drug metabolism [1]: Metabolite_Detected

Compound: O=C(Nc1nc2ccc(C(F)(F)F)cc2s1)c1ccc(OC(F)F)c(OCC2CC2)c1
- IC50 [2]: 5.23 nM

Compound: O=C(Nc1nc2ccc([N+](=O)[O-])cc2s1)c1ccc(OC(F)F)c(OCC2CC2)c1
- IC50 [2]: 8.67 nM

The remaining lines, values ahead:

- IC50 [2]: 1.06 nM
Compound: COc1cccc2sc(NC(=O)c3ccc(OC(F)F)c(OCC4CC4)c3)nc12

- IC50 [2]: 1.22 nM
Compound: O=C(Nc1nc2ccc(Cl)cc2s1)c1ccc(OC(F)F)c(OCC2CC2)c1

- IC50 [2]: 0.75 nM
- IC50 [3]: 4.54 nM
- Ratio IC50 (Homo sapiens): 6.05
- Activity [4]: 4.45 pmol/mL
- inhibition [5]: 67.8%
- fold change (FC) [6]: > 2
- half-life at 20 µM [7]: 4.13 h
- CLint at 20 µM [8]: 5.67 mL/min/kg
- fraction unbound at 5 h [9]: 0.463
- half-life [10]: 22 h
- Tmax [11]: 2 h
- Cmax [12]: 114 µg/mL
- AUC(0-t) [13]: 622 µg·h/mL
- AUC(0-inf) [14]: 1040 µg·h/mL
- remaining at 20 µM [15]: 84.2%
Compound: O=C(Nc1ccc2nc(S)sc2c1)c1ccc(OC(F)F)c(OCC2CC2)c1

- IC50 [2]: 0.57 nM
- IC50 [3]: 5.07 nM
- Ratio IC50 (Homo sapiens): 8.89
- Activity [4]: 2.68 pmol/mL
- inhibition [5]: 58.6%
- half-life at 20 µM [7]: 0.705 h
- CLint at 20 µM [8]: 33.2 mL/min/kg
- half-life [10]: 9.82 h
- Tmax [11]: 1 h
- Cmax [12]: 95.5 µg/mL
- AUC(0-t) [13]: 594 µg·h/mL
- AUC(0-inf) [14]: 800 µg·h/mL
- Drug metabolism [16]: Metabolite_Detected
- remaining at 20 µM [15]: 36.4%
Compound: O=C(Nc1nc2ccccc2s1)c1ccc(OC(F)F)c(OCC2CC2)c1

- IC50 [2]: 0.68 nM
- IC50 [3]: 2.73 nM
- Ratio IC50 (Homo sapiens): 4.01
- half-life at 20 µM [7]: 1.05 h
- CLint at 20 µM [8]: 22.3 mL/min/kg
- fraction unbound at 5 h [9]: 0.0361
- half-life [10]: 22 h
- Tmax [11]: 2 h
- Cmax [12]: 86.2 µg/mL
- AUC(0-t) [13]: 892 µg·h/mL
- AUC(0-inf) [14]: 1620 µg·h/mL
- Drug metabolism [17]: Metabolite_Detected
- Drug metabolism [18]: Metabolite_Detected
- remaining at 20 µM [15]: 36.8%
Compound: O=C(Nc1ccc2ncsc2c1)c1ccc(OC(F)F)c(OCC2CC2)c1

- IC50 [2]: 1.26 nM
Compound: Cc1nc2ccc(NC(=O)c3ccc(OC(F)F)c(OCC4CC4)c3)cc2s1

- IC50 [2]: 1.17 nM
Compound: COc1cc2nc(NC(=O)c3ccc(OC(F)F)c(OCC4CC4)c3)sc2cc1OC

- IC50 [2]: 1.28 nM
Compound: N#Cc1ccc2nc(NC(=O)c3ccc(OC(F)F)c(OCC4CC4)c3)sc2c1

- IC50 [2]: 1.6 nM
Compound: O=C(Nc1nccs1)c1ccc(OC(F)F)c(OCC2CC2)c1
